The test system of data set [1] is Plasmodium berghei. In words: Antimalarial activity against Plasmodium berghei infected in mouse assessed as change in mean survival time at 10 mg/kg (reference value: 6.2 +/- 0.5 days). The data set is classed as functional.
Data set [2] deals with Plasmodium berghei. Kind of data set: Antimalarial activity against Plasmodium berghei infected in mouse assessed as change in mean survival time at 20 mg/kg (reference value: 6.2 +/- 0.5 days). In kind it is functional.
Data set [3] has as its system Plasmodium berghei. Kind of data set: Antimalarial activity against Plasmodium berghei infected in mouse assessed as change in mean survival time at 40 mg/kg (reference value: 6.2 +/- 0.5 days). In kind it is functional.
The subject of data set [4] is Plasmodium berghei. In words: Antimalarial activity against Plasmodium berghei infected in mouse assessed as change in mean survival time at 80 mg/kg (reference value: 6.2 +/- 0.5 days). In kind it is functional.
In data set [5] the test system is Plasmodium berghei. Kind of data set: Antimalarial activity against Plasmodium berghei infected in mouse assessed as change in mean survival time at 1.25 mg/kg (reference value: 6.2 +/- 0.5 days). In kind it is functional.
The subject of data set [6] is Plasmodium berghei. In words: Antimalarial activity against Plasmodium berghei infected in mouse assessed as change in mean survival time at 2.5 mg/kg (reference value: 6.2 +/- 0.5 days). In kind it is functional.
Data set [7] deals with Plasmodium berghei. Kind of data set: Antimalarial activity against Plasmodium berghei infected in mouse assessed as change in mean survival time at 5 mg/kg (reference value: 6.2 +/- 0.5 days). The data set is classed as functional.
Data set [8] concerns Plasmodium cynomolgi. In words: Antimalarial activity against Plasmodium cynomolgi infected in rhesus monkey assessed as relapse time at 0.375 mg/kg qd for 7 days in presence of chloroquine. In kind it is functional.
Data set [9] concerns Plasmodium cynomolgi. Kind of data set: Antimalarial activity against Plasmodium cynomolgi infected in rhesus monkey assessed as relapse time at 0.5 mg/kg qd for 7 days in presence of chloroquine. The data set is classed as functional.
The subject of the next data set is Rhesus monkey. In words: Toxicity in rhesus monkey at 0.375 to 0.75 mg/kg. In kind it is organism-based, Macaca mulatta. Further details: dose 0.375-0.75 mg/kg. As to conditions: in vivo.
The test system of data set [10] is Plasmodium berghei. In words: Antimalarial activity against Plasmodium berghei infected in mouse assessed as change in mean survival time at 160 mg/kg (reference value: 6.2 +/- 0.5 days). The data set is classed as functional.
For data set [11], the system named is Plasmodium berghei. Kind of data set: Antimalarial activity against Plasmodium berghei infected in mouse assessed as change in mean survival time at 320 mg/kg (reference value: 6.2 +/- 0.5 days). In kind it is functional.
Data set [12] deals with Plasmodium cynomolgi. In words: Antimalarial activity against Plasmodium cynomolgi infected in rhesus monkey assessed as cured animal at 0.75 mg/kg qd for 7 days measured after 105 days in presence of chloroquine. Further details: dose 0.75 mg/kg. In kind it is functional, organism-based. The procedure, abridged:
(§1)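 Test compounds were given as phosphate salts, with doses expressed as free base, once daily for 7 days together with chloroquine at 2.5 mg per kg body weight. An animal was scored as cured when thick blood films stayed parasite-negative for 105 days or more after the last dose.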

Data set [13] concerns Plasmodium berghei. In words: Antimalarial activity against Plasmodium berghei infected in mouse assessed as change in mean survival time at 640 mg/kg (reference value: 6.2 +/- 0.5 days). In kind it is functional.
Data set [14] deals with Plasmodium cynomolgi. In words: Antimalarial activity against Plasmodium cynomolgi infected in rhesus monkey assessed as cured animal at 0.375 mg/kg qd for 7 days measured after 105 days in presence of chloroquine. Further details: dose 0.375 mg/kg. In kind it is functional, organism-based. In outline: as §1
The subject of data set [15] is Plasmodium cynomolgi. In words: Antimalarial activity against Plasmodium cynomolgi infected in rhesus monkey assessed as cured animal at 0.5 mg/kg qd for 7 days measured after 105 days in presence of chloroquine. In kind it is functional, organism-based. Further details: dose 0.5 mg/kg. In outline: as §1
For data set [16], the system named is Mus musculus. In words: Toxicity in mouse infected with Plasmodium berghei assessed as mortality at 160 mg/kg after 2 to 5 days. In kind it is organism-based. Further details: dose 160 mg/kg. As to conditions: in vivo.
Data set [17] relates to Mus musculus. In words: Toxicity in mouse infected with Plasmodium berghei assessed as mortality at 320 mg/kg after 2 to 5 days. In kind it is organism-based. Further details: dose 320 mg/kg. Particulars: in vivo.
For data set [18], the system named is Mus musculus. Kind of data set: Toxicity in mouse infected with Plasmodium berghei assessed as mortality at 640 mg/kg after 2 to 5 days. The data set is classed as organism-based. More on the design: dose 640 mg/kg. Particulars: in vivo.

MST, Time and Activity data for 20 compounds are collected here from ChEMBL document CHEMBL3244007, “Resolution of antimalarial agents via complex formation with alpha-(2,4,5,7-tetranitro-9-fluorenylideneaminooxy) propionic acid” (J Med Chem, 1978).

Activity calls are given as the source filed them. The calls are words filed in the database; no cut-off is given here.

`CCCCN(CCCC)CC(O)c1cc(-c2ccc(C(F)(F)F)cc2)nc(-c2ccc(C(F)(F)F)cc2)c1` (stereo in doubt; (+)-2): the MST in the data set with Plasmodium berghei [1] came out at 3.9 days; in the data set on Plasmodium berghei [2], 10.7 days; in the data set with Plasmodium berghei [3] (40 mg/kg) it was 18.1 days; with Plasmodium berghei [4] (80 mg/kg), 25.6 days.
Turning to `CCCCN(CCCC)CC(O)c1cc(-c2ccc(Cl)c(Cl)c2)nc2c(Cl)cc(Cl)cc12` (racemic), the MST turned out to be 0.3 days in the data set with Plasmodium berghei [5]; 4.1 days in the data set on Plasmodium berghei [6]; 6.1 days in the data set on Plasmodium berghei [7]; 10.7 days in the data set with Plasmodium berghei [1]; 14.9 days in the data set on Plasmodium berghei [2]; 11.9 days in the data set on Plasmodium berghei [3] (40 mg/kg). Besides, the MST in the data set on Plasmodium berghei [4] (80 mg/kg) is 22.9 days.
Consider `COc1cc(NC(C)CCCN)c2ncccc2c1.O=P(O)(O)O.O=P(O)(O)O` (stereo in doubt; (+)-5) [PRIMAQUINE PHOSPHATE], for which the values for the Time in the data set on Plasmodium cynomolgi [8] and in the data set with Plasmodium cynomolgi [9] were 10 days and 28 days, respectively. For the same compound, the Activity result in the data set with Rhesus monkey is on record as “Toxic”.
On to `Nc1nc(N)c2c(n1)CCC(S(=O)(=O)c1ccc3ccccc3c1)C2` (single isomer, unassigned; (+)), for which the MST in the data set on Plasmodium berghei [2] is 0.3 days; in the data set with Plasmodium berghei [3], 1.7 days; in the data set with Plasmodium berghei [4], 4.5 days; in the data set with Plasmodium berghei [10] it was 6.9 days; with Plasmodium berghei [11] it was 9.1 days.
On to `CCCCN(CCCC)CCC(O)c1cc2c(Cl)cc(Cl)cc2c2cc(C(F)(F)F)ccc12` (stereo in doubt; (-)-8) [HALOFANTRINE], for which the MST with Plasmodium berghei [5] stood at 0.1 days; in the data set on Plasmodium berghei [6], 0.3 days; in the data set with Plasmodium berghei [7] it was 1.5 days; in the data set with Plasmodium berghei [1], 5.1 days; in the data set with Plasmodium berghei [2], 8.9 days; in the data set on Plasmodium berghei [3] (40 mg/kg) it was 12.5 days. Moreover, in the data set with Plasmodium berghei [4] (80 mg/kg), the MST was determined as 13.2 days.
For `COc1cc(NC(C)CCCN)c2ncccc2c1` (stereo in doubt; (+)-5), the result with Plasmodium cynomolgi [12] was Active.
Consider `CCCCCCCN(CCCCCCC)CC(O)c1cc2ccccc2c2cc(Br)ccc12` (single isomer, unassigned; (+)), for which the MST in the data set with Plasmodium berghei [2] was determined as 0.5 days; in the data set with Plasmodium berghei [3] (40 mg/kg) it was 1.7 days; in the data set with Plasmodium berghei [4] (80 mg/kg), 4.1 days; in the data set on Plasmodium berghei [10] (160 mg/kg) it was 6.7 days; with Plasmodium berghei [11] (320 mg/kg), 9.3 days; in the data set with Plasmodium berghei [13], 14.9 days.
With `CCCCN(CCCC)CCC(O)c1cc2c(Cl)cc(Cl)cc2c2cc(C(F)(F)F)ccc12` (racemic) [HALOFANTRINE], the MST in the data set with Plasmodium berghei [7] was determined as 9.3 days; in the data set with Plasmodium berghei [1], 14.9 days.
In the case of `Nc1nc(N)c2c(n1)CCC(S(=O)(=O)c1ccc3ccccc3c1)C2` (racemic), the MST is 4.9 days with Plasmodium berghei [5], 7.5 days in the data set with Plasmodium berghei [6], 10.7 days in the data set with Plasmodium berghei [7] and 11.9 days with Plasmodium berghei [1].
On to `COc1cc(NC(C)CCCN)c2ncccc2c1.O=P(O)(O)O.O=P(O)(O)O` (single isomer, unassigned; (-)) [PRIMAQUINE PHOSPHATE], for which the values for the Time in the data set on Plasmodium cynomolgi [8] and with Plasmodium cynomolgi [9] were 11 days and 16 days, respectively.
Consider `CCCCN(CCCC)CC(O)c1cc(-c2ccc(Cl)c(Cl)c2)nc2c(Cl)cc(Cl)cc12` (single isomer, unassigned; (+)), for which the MST in the data set on Plasmodium berghei [5] is 0.5 days; in the data set on Plasmodium berghei [6], 0.5 days; in the data set on Plasmodium berghei [7] it was 3.5 days; in the data set with Plasmodium berghei [1], 6.9 days; in the data set with Plasmodium berghei [2] it was 10 days; in the data set with Plasmodium berghei [3] (40 mg/kg), 11.8 days.
In the case of `CCCCCCCN(CCCCCCC)CC(O)c1cc2ccccc2c2cc(Br)ccc12` (racemic), the MST was found to be 2.9 days with Plasmodium berghei [2]; 6.9 days with Plasmodium berghei [3] (40 mg/kg); 11.3 days with Plasmodium berghei [4] (80 mg/kg); 15.3 days with Plasmodium berghei [10] (160 mg/kg); 25.9 days with Plasmodium berghei [11] (320 mg/kg).
With `CCCCN(CCCC)CC(O)c1cc(-c2ccc(C(F)(F)F)cc2)nc(-c2ccc(C(F)(F)F)cc2)c1` (racemic), the MST was determined as 5.5 days in the data set on Plasmodium berghei [1] and 8.6 days with Plasmodium berghei [2].
Regarding `COc1cc(NC(C)CCCN)c2ncccc2c1` (single isomer, unassigned; (-)), the outcome with Plasmodium cynomolgi [12] was Active.
With `COc1cc(NC(C)CCCN)c2ncccc2c1` (racemic), the result in the data set on Plasmodium cynomolgi [12] and in the data set with Plasmodium cynomolgi [15] was Active. Further, the outcome with Plasmodium cynomolgi [14] was inactive.
For the compound `CCCCN(CCCC)CC(O)c1cc(-c2ccc(Cl)c(Cl)c2)nc2c(Cl)cc(Cl)cc12` (single isomer, unassigned; (-)), the MST in the data set on Plasmodium berghei [2] was determined as 3.8 days; with Plasmodium berghei [3] (40 mg/kg) it was 7.8 days; with Plasmodium berghei [4] (80 mg/kg), 9 days; in the data set on Plasmodium berghei [10] it was 12.8 days.
For `CCCCCCCN(CCCCCCC)CC(O)c1cc2ccccc2c2cc(Br)ccc12` (stereo in doubt; (-)-3), the MST in the data set with Plasmodium berghei [2] worked out at 0.3 days; in the data set on Plasmodium berghei [3] (40 mg/kg), 2.1 days; in the data set with Plasmodium berghei [4] (80 mg/kg) it was 3.9 days; in the data set on Plasmodium berghei [10] (160 mg/kg), 5.3 days; in the data set with Plasmodium berghei [11] (320 mg/kg) it was 6.1 days; with Plasmodium berghei [13], 11.1 days.
For the compound `CCCCN(CCCC)CC(O)c1cc(-c2ccc(C(F)(F)F)cc2)nc(-c2ccc(C(F)(F)F)cc2)c1` (single isomer, unassigned; (-)), the MST with Plasmodium berghei [1] amounted to 1.3 days; in the data set with Plasmodium berghei [2], 3.1 days; in the data set with Plasmodium berghei [3] (40 mg/kg), 10.5 days; with Plasmodium berghei [4] (80 mg/kg), 13.1 days; in the data set on Plasmodium berghei [10], 19.9 days.
Turning to `CCCCN(CCCC)CCC(O)c1cc2c(Cl)cc(Cl)cc2c2cc(C(F)(F)F)ccc12` (stereo in doubt; (+)-8) [HALOFANTRINE], the MST in the data set with Plasmodium berghei [5] worked out at 0.5 days; in the data set on Plasmodium berghei [6], 3.1 days; in the data set with Plasmodium berghei [7], 7.5 days; with Plasmodium berghei [1], 10.3 days; in the data set on Plasmodium berghei [2] it was 11.1 days; with Plasmodium berghei [3] (40 mg/kg), 14.5 days. Further, the MST in the data set with Plasmodium berghei [4] (80 mg/kg) is 16.9 days.
For the compound `Nc1nc(N)c2c(n1)CCC(S(=O)(=O)c1ccc3ccccc3c1)C2` (single isomer, unassigned; (-)), the MST with Plasmodium berghei [5] was found to be 1.3 days; in the data set on Plasmodium berghei [6] it was 3.1 days; with Plasmodium berghei [7], 4.9 days; in the data set with Plasmodium berghei [1] it was 7.1 days; in the data set with Plasmodium berghei [2], 11.3 days. For the same compound, the Activity result in the data set with Mus musculus [16], in the data set with Mus musculus [17] and in the data set with Mus musculus [18] was “Toxic” throughout.
